Our source for the CD values is ChEMBL document CHEMBL1141763, “Limnophilaspiroketone, a highly oxygenated phenolic derivative from Limnophila geoffrayi” (J Nat Prod, 2005).

SMILES strings stand for the structures.

The target in this assay is NAD(P)H dehydrogenase [quinone] 1 (Homo sapiens) (UniProt P15559). Description: Induction of quinone reductase. In outline: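 Quinone reductase induction measured in cultured mouse Hepa 1c1c7 hepatoma cells, following a previously described method. Activity is reported as CD, the concentration that doubles QR induction, in µg/mL.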
NAD(P)H dehydrogenase [quinone] 1 (Homo sapiens), sequence (P15559 whole entry): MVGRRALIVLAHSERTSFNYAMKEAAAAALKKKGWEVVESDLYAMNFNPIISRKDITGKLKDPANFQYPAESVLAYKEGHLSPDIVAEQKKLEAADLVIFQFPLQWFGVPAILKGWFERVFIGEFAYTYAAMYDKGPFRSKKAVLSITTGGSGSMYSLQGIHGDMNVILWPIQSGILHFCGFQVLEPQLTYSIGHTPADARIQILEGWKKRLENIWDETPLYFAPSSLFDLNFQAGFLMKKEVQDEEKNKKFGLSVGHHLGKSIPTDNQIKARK
With `COc1ccc(-c2cc(=O)c3c(O)c(OC)c(O)c(OC)c3o2)cc1`, the CD was more than 20 µg/mL.

As to `COc1c(OC)c(O)c2c(=O)cc(-c3ccc(O)cc3)oc2c1O`, the CD was more than 20 µg/mL.

Compound `COC(=O)[C@@]1(O)C(OC)=C(OC)C(=O)[C@]12OC(c1ccc(O)cc1)=CC2=O` came in with a CD of more than 20 µg/mL.

For the compound `C=C(C)[C@@H]1CC[C@]2(C(=O)O)CC[C@]3(C)[C@H](CC[C@@H]4[C@@]5(C)CC[C@H](O)C(C)(C)[C@@H]5CC[C@]43C)[C@@H]12`, the CD is more than 20 µg/mL.

Take `COc1ccc(-c2cc(=O)c3c(O)c(OC)c(OC)c(OC)c3o2)cc1`: the CD was more than 20 µg/mL.

In turn, `CC(C)=CCC/C(C)=C\CC/C(C)=C\Cc1cc(C(=O)O)ccc1O` registered a CD of more than 20 µg/mL.

In turn, `CC1(C)CC[C@]2(C(=O)O)CC[C@]3(C)C(=CC[C@@H]4[C@@]5(C)CC[C@H](O)C(C)(C)[C@@H]5[C@H](O)C[C@]43C)[C@@H]2C1` displayed a CD of more than 20 µg/mL.

`CC1(C)CC[C@]2(C(=O)O)CC[C@]3(C)C(=CC[C@@H]4[C@@]5(C)CC[C@H](O)[C@@](C)(CO)[C@@H]5CC[C@]43C)[C@@H]2C1` returned a CD of more than 20 µg/mL.

The compound `C[C@@H]1CC[C@]2(C(=O)O)CC[C@]3(C)C(=CC[C@@H]4[C@@]5(C)CC[C@H](O)[C@](C)(CO)[C@@H]5CC[C@]43C)[C@@H]2[C@]1(C)O` came in with a CD of more than 20 µg/mL.
